# In paper PMC6110378 (The Pediatric Infectious Disease Journal, 2018):
# Starred links: 1 amine or outer side, 2 acyl side, 3 side chain; linkers in the order of their positions; H or OH if unused. Positions of bridges follow the written chain, without caps; N, C: chain ends. Non-standard residues stand in square brackets, D forms with d. Residues, ends and D or L forms follow the SMILES beside them. *: point of attachment. hTyr(3S-OH,4S-OH,3'-OSO3H) = N[C@H](C(=O)O)[C@H](O)[C@@H](O)c1ccc(O)c(OS(=O)(=O)O)c1; Orn(4R-OH,5R-OH) = O=C([C@H](C[C@@H](O)[C@@H](O)N[*:3])N[*:1])[*:2]; Pro(3S-OH,4S-Me) = C[C@H]1CN[C@H](C(=O)O)[C@H]1O; X1 = CCCCCOc1ccc(-c2cc(-c3ccc(C(=O)*)cc3)no2)cc1; Gln(3R-OH) = NC(=O)C[C@@H](O)[C@H](N)C(=O)O; Hyp = O=C(O)[C@@H]1C[C@@H](O)CN1
# Legend:
# [1] = tested on: hematogenous Candida meningoencephalitis; details: rabbit model of hematogenous Candida meningoencephalitis; cited from earlier work
# [2] = tested on: Candida; assay: MIC values of isolates from infants with invasive candidiasis; type: cell-based
# [3] = Population PK model; type: in vivo, human infants; details: 2-compartment population PK model, 64 infants
# Summary of the method: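 The dataset was 287 HPLC-measured plasma concentrations from 64 infants aged 3–119 days in 4 pediatric trials, at doses of 0.75–10 mg/kg. A 2-compartment model was fitted in Pmetrics, with infusion into the central compartment and observations weighted by inverse assay variance. Clearance was allometrically scaled. Clearance and volume were normalized to the 1.8 kg mean weight. Kcp and Kpc are central↔peripheral transfer rates. Fit was assessed from observed versus predicted values, r2, bias and imprecision.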
compound,measurement,setting,value
"CCCCCOc1ccc(-c2cc(-c3ccc(C(=O)N[C@H]4C[C@@H](O)[C@@H](O)NC(=O)[C@@H]5[C@@H](O)[C@@H](C)CN5C(=O)[C@H]([C@H](O)CC(N)=O)NC(=O)[C@H]([C@H](O)[C@@H](O)c5ccc(O)c(OS(=O)(=O)O)c5)NC(=O)[C@@H]5C[C@@H](O)CN5C(=O)[C@H]([C@@H](C)O)NC4=O)cc3)no2)cc1 [micafungin] (X1-[Orn(4R-OH,5R-OH)]T[Hyp][hTyr(3S-OH,4S-OH,3'-OSO3H)][Gln(3R-OH)][Pro(3S-OH,4S-Me)]; lactam 1-C)",AUC:MIC ratio PD target for near-maximal effect,[1],1332
same,CNS PD target AUC for near-maximal effect,[1],approximately 166.5 mg·h/L
same,MIC90,[2]; isolates of infants in the 2 mg/kg study (n = 17),1 µg/mL
same,MIC90,[2]; isolates of infants in the 10 mg/kg study (n = 12),2 µg/mL
same,"Vstd (volume in the central compartment), median","[3]; normalized to 1.8 kg, median",0.43 L/1.8 kg
same,"Kcp (rate of drug moving from the central to the peripheral compartment), mean",[3]; mean (range),1.74 (0.035–5.966) h^–1
same,"Kpc (rate of drug moving from the peripheral to the central compartment), mean",[3]; mean (range),1.92 (0.090–5.970) h^–1
same,"Kcp, median",[3]; median,0.99 h^–1
same,"Kpc, median",[3]; median,2.00 h^–1
